Published values pooled from the literature.
Lines come from different studies, so protocols differ.
Observed: cell growth or viability

SMILES	cell line	test	setting	quantity	value
COc1ccc(NC(=O)Nc2cccc(-c3cn(Cc4ccc(Cl)cc4)nn3)c2)cc1	MCF7	CCK-8	50 µM, 72 h	viability	104%
NCCC(=O)Nc1ccccc1/N=c1\cc(-c2ccc3nc(N)oc3c2)oc2ccccc12	MCF7	CCK-8	1 µM	inhibition	46%
O=C(Nc1ccc(Cl)cc1)Nc1cccc(-c2cn(Cc3cccc(Br)c3)nn2)c1	MCF7	CCK-8	50 µM, 72 h	viability	72.8%
Nc1nc2ccc(-c3c/c(=N\c4ccccc4NC(=O)C4CCNC4)c4ccccc4o3)cc2o1 (stereo not shown)	MCF7	CCK-8	1 µM	inhibition	11.6%
COc1ccc(NC(=O)Nc2ccc(-c3cn(Cc4ccc(Cl)cc4)nn3)cc2)cc1	MCF7	CCK-8	50 µM, 72 h	viability	99%
C[C@H](Nc1ccc2c(c1)OCCn1cc(N3C(=O)OC[C@H]3C(F)F)nc1-2)C(N)=O	HCC1954	ATP luminescence	5 days	EC50	155 nM
CN(C)CCNC(=O)c1ccc(-c2nc3ccc4[nH]ncc4c3c3c2CCCC3)cc1	NOMO-1		72 h	GI50	568 nM
O=C(C[C@@H](C(F)F)n1ccc(F)n1)N1CCC(O)(Cn2cnc3c(cnn3-c3ccc(F)cc3)c2=O)CC1	CAPAN-1	SRB	9.145 nM, 5 days	viability	94.6%
COc1ccc(NC(=O)Nc2cccc(-c3cn(Cc4ccc(Br)cc4)nn3)c2)cc1	MCF7	CCK-8	50 µM, 72 h	viability	98.4%
CN(C)CCNC(=O)c1ccc(-c2nc3ccc4[nH]ncc4c3c3c2CCCC3)c(F)c1	NOMO-1		72 h	GI50	3080 nM
COc1ccc(NC(=O)Nc2ccc(-c3cn(Cc4cccc(Cl)c4)nn3)cc2)cc1	MCF7	CCK-8	50 µM, 72 h	viability	98.2%
C[C@H](N)C(=O)Nc1ccccc1/N=c1\cc(-c2ccc3c(c2)OCCO3)oc2cc(F)ccc12	MCF7	CCK-8	1 µM	inhibition	3.33%
O=C(Nc1ccc(-c2cn(Cc3ccc(Br)cc3)nn2)cc1)Nc1ccccc1Br	MCF7	CCK-8	50 µM, 72 h	viability	103%
Cc1n[nH]c2ccc3nc(-c4ccc(C(=O)NCCN(C)C)cc4F)c4c(c3c12)CCCCC4	NOMO-1		72 h	GI50	2730 nM
CC(C)(C)[C@H](N)C(=O)Nc1ccccc1/N=c1\cc(-c2ccc3c(c2)OCO3)oc2ccccc12	MCF7	CCK-8	1 µM	inhibition	21.3%
CN(C)CCNC(=O)c1ccc(-c2nc3ccc4[nH]ncc4c3c3c2CCCCC3)cc1	NOMO-1		72 h	GI50	2270 nM
O=C(NCc1cn(Cc2ccc(Cl)cc2)nn1)Nc1ccccc1Br	MCF7	CCK-8	50 µM, 72 h	viability	88.6%
Cc1ccccc1Cn1cc(-c2cccc(NC(=O)Nc3ccc(F)cc3)c2)nn1	MCF7	CCK-8	50 µM, 72 h	viability	58.8%
NC(=O)C1CCCN1C(=O)Nc1ccccc1/N=c1\cc(-c2ccc3c(c2)OCCO3)oc2cc(F)ccc12 (stereo not shown)	MCF7	CCK-8	1 µM	inhibition	7.19%
O=C(Nc1ccc(Cl)cc1)Nc1ccc(-c2cn(Cc3ccc(Cl)cc3)nn2)cc1	MCF7	CCK-8	50 µM, 48 h	viability	94.6%
Cc1n[nH]c2ccc3nc(-c4ccc(C(=O)NCCN(C)C)cc4F)c4c(c3c12)CCCC4	NOMO-1		72 h	GI50	292 nM
COc1ccc(NC(=O)Nc2ccc(-c3cn(Cc4ccc(C)cc4)nn3)cc2)cc1	MCF7	CCK-8	50 µM, 48 h	viability	81.1%
O=C(Nc1ccc(Cl)cc1)Nc1cccc(-c2cn(Cc3ccc(Cl)cc3)nn2)c1	MCF7	CCK-8	50 µM, 48 h	viability	104%
COc1ccc2/c(=N/c3ccccc3NC(=O)CN)cc(-c3ccc4c(c3)OCCO4)oc2c1	MCF7	CCK-8	1 µM	inhibition	9.77%
O=C(Nc1ccc(-c2cn(Cc3ccc(Cl)cc3)nn2)cc1)Nc1ccccc1Br	MCF7	CCK-8	50 µM, 48 h	viability	99.3%
CNCCC(=O)Nc1ccccc1/N=c1\cc(-c2ccc3nc(N)oc3c2)oc2ccccc12	MCF7	CCK-8	1 µM	inhibition	31.9%
O=C(Nc1ccc(Cl)cc1)Nc1cccc(-c2cn(Cc3cccc(Cl)c3)nn2)c1	MCF7	CCK-8	50 µM, 72 h	viability	70.5%
COc1ccc2oc(-c3ccc4nc(N)oc4c3)c/c(=N\c3ccccc3NC(=O)CCN)c2c1	MCF7	CCK-8	1 µM	inhibition	15%
